Laboratory results taken from ChEMBL document CHEMBL1157848, “Derivatives of benzimidazole pharmacophore: synthesis, anticonvulsant, antidiabetic and DNA cleavage studies” (2010).
Active and inactive are the calls of the source. The calls are words filed in the database; no cut-off is given here.

Key:
Nucleic Acid = assay: Induction of Escherichia coli DNA cleavage at 25 mg after 2 hrs using ethidium bromide staining by agarose gel electrophoresis methos; type: nucleic-acid assay
Procedure, shortened: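 Genomic DNA came from E. coli grown 24 h at 37 °C in nutrient broth. It was extracted by SDS/EDTA lysis, phenol then chloroform–isoamyl alcohol, and ethanol precipitation, and dissolved in TAE. Samples were incubated with the DNA 2 h at 37 °C, mixed 1:1 with bromophenol blue, and run on agarose in TAE at 50 V alongside a DNA marker. Gels were ethidium bromide stained 10–15 min and cleavage judged visually.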

Rattus norvegicus [1] = assay: Antidiabetic activity in Wistar albino rat assessed as reduction of blood glucose level administered qd for 9 days measured after 30 mins last post dose by oral glucose tolerance test (RVb = 183.2 +/- 3.68 mg/dl); type: functional
Rattus norvegicus [2] = assay: Antidiabetic activity in Wistar albino rat assessed as reduction of blood glucose level administered qd for 9 days by glucose oxidation method (RVb = […] +/- […] mg/dl); type: functional
Rattus norvegicus [3] = assay: Antidiabetic activity in Wistar albino rat assessed as reduction of fasting blood glucose level administered qd for 9 days by oral glucose tolerance test (RVb = 83.33 +/- 1.54 mg/dl); type: functional
Rattus norvegicus [4] = assay: Antidiabetic activity in Wistar albino rat assessed as reduction of blood glucose level administered qd for 9 days measured after 90 mins last post dose by oral glucose tolerance test (RVb = 135.7 +/- 2.9 mg/dl); type: functional
Rattus norvegicus [5] = assay: Anticonvulsant activity in Wistar albino rat assessed as time spent on tonic flexion phase at 75 mg/kg by MES test (RVb = 3.12 +/- 0.31 sec); type: functional
Procedure, shortened: (§1)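 Maximal electroshock (MES) convulsion model in rats. Duration in seconds of the flexion, extensor, clonus and stupor phases was recorded, along with recovery or death. The vehicle control was 1% w/w gum acacia and phenytoin was the reference. Data are mean ± SEM, with P < 0.05 taken as significant.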

Rattus norvegicus [6] = assay: Anticonvulsant activity in Wistar albino rat assessed as time spent on stupor phase at 75 mg/kg by MES test (RVb = 218.33 +/- 5.80 sec); type: functional; procedure, shortened: as §1
Rattus norvegicus [7] = assay: Anticonvulsant activity in Wistar albino rat assessed as time spent on tonic extensor phase at 75 mg/kg by MES test (RVb = 11 +/- 0.57 sec); type: functional; procedure, shortened: as §1
Rattus norvegicus [8] = assay: Anticonvulsant activity in Wistar albino rat assessed as time spent on clonic convulsions phase at 75 mg/kg by MES test (RVb = 16.80 +/-2.50 sec); type: functional; procedure, shortened: as §1
Rattus norvegicus [9] = assay: Anticonvulsant activity in Wistar albino rat assessed as time spent on tonic extensor phase at 65 mg/kg by MES test (RVb = 11 +/- 0.57 sec); type: functional; procedure, shortened: as §1
Rattus norvegicus [10] = assay: Anticonvulsant activity in Wistar albino rat assessed as time spent on tonic flexion phase at 65 mg/kg by MES test (RVb = 3.12 +/- 0.31 sec); type: functional; procedure, shortened: as §1
Rattus norvegicus [11] = assay: Anticonvulsant activity in Wistar albino rat assessed as time spent on clonic convulsions phase at 65 mg/kg by MES test (RVb = 16.80 +/- 2.50 sec); type: functional; procedure, shortened: as §1
Rattus norvegicus [12] = assay: Anticonvulsant activity in Wistar albino rat assessed as time spent on stupor phase at 65 mg/kg by MES test (RVb = 218.33 +/- 5.80 sec); type: functional; procedure, shortened: as §1
Rattus norvegicus [13] = assay: Anticonvulsant activity in Wistar albino rat assessed as time spent on stupor phase at 70 mg/kg by MES test (RVb = 218.33 +/- 5.80 sec); type: functional; procedure, shortened: as §1
Rattus norvegicus [14] = assay: Anticonvulsant activity in Wistar albino rat assessed as time spent on clonic convulsions phase at 70 mg/kg by MES test (RVb = 16.80 +/- 2.50 sec); type: functional; procedure, shortened: as §1
Rattus norvegicus [15] = assay: Anticonvulsant activity in Wistar albino rat assessed as time spent on tonic extensor phase at 70 mg/kg by MES test (RVb = 11 +/- 0.57 sec); type: functional; procedure, shortened: as §1
Rattus norvegicus [16] = assay: Anticonvulsant activity in Wistar albino rat assessed as time spent on tonic flexion phase at 70 mg/kg by MES test (RVb = 3.12 +/- 0.31 sec); type: functional; procedure, shortened: as §1
Rattus norvegicus [17] = assay: Anticonvulsant activity in Wistar albino rat assessed as time spent on tonic extensor phase at 82 mg/kg by MES test; type: functional; procedure, shortened: as §1
Rattus norvegicus [18] = assay: Anticonvulsant activity in Wistar albino rat assessed as time spent on stupor phase at 82 mg/kg by MES test (RVb = 218.33 +/- 5.80 sec); type: functional; procedure, shortened: as §1
Rattus norvegicus [19] = assay: Anticonvulsant activity in Wistar albino rat assessed as time spent on tonic flexion phase at 82 mg/kg by MES test (RVb = 3.12 +/- 0.31 sec); type: functional; procedure, shortened: as §1
Rattus norvegicus [20] = assay: Anticonvulsant activity in Wistar albino rat assessed as time spent on clonic convulsions phase at 82 mg/kg by MES test (RVb = 16.80 +/- 2.50 sec); type: functional; procedure, shortened: as §1

With Oc1ccc(-c2nnc(CSc3nc4ccccc4[nH]3)o2)cc1 the Activity (Nucleic Acid) was “inactive”, the Activity (Rattus norvegicus [1]) was 167.5 mg/dL and the Activity (Rattus norvegicus [2]) was 166.2 mg/dL. For the same compound, the Activity (Rattus norvegicus [3]) was 80.83 mg/dL and the Activity (Rattus norvegicus [4]) was 125 mg/dL.

c1ccc(-c2nnc(CSc3nc4ccccc4[nH]3)o2)cc1 was tested, and the Activity (Nucleic Acid) was “inactive”, the Activity (Rattus norvegicus [1]) was 180.2 mg/dL and the Activity (Rattus norvegicus [2]) was 337.2 mg/dL. It also gave an Activity (Rattus norvegicus [3]) of 76.33 mg/dL and an Activity (Rattus norvegicus [4]) of 107.7 mg/dL.

Compound O=[N+]([O-])c1ccc(-c2nnc(CSc3nc4ccccc4[nH]3)o2)cc1 has an Activity (Rattus norvegicus [1]) of 154.5 mg/dL, an Activity (Rattus norvegicus [2]) of 158.7 mg/dL and an Activity (Rattus norvegicus [3]) of 78.33 mg/dL. For the same compound, the Activity (Rattus norvegicus [4]) was 110 mg/dL.

With COc1ccc(C2SCC(=O)N2NC(=O)CSc2nc3ccccc3[nH]2)cc1 (configuration not stated) the Time (Rattus norvegicus [5]) was 3.02 s, the Time (Rattus norvegicus [6]) was 208 s and the Time (Rattus norvegicus [7]) was 9.5 s. For the same compound, the Time (Rattus norvegicus [8]) was 12.62 s.

O=C(CSc1nc2ccccc2[nH]1)NN1C(=O)CSC1c1ccc(Cl)cc1 (configuration not stated) was tested, and the Time (Rattus norvegicus [5]) was 4.56 s, the Time (Rattus norvegicus [6]) was 215.5 s and the Time (Rattus norvegicus [7]) was 12.1 s. It also gave a Time (Rattus norvegicus [8]) of 1.36 s.

O=C(CSc1nc2ccccc2[nH]1)NN1C(=O)CSC1c1ccco1 (configuration not stated) was tested, and the Time (Rattus norvegicus [9]) was 5.3 s, the Time (Rattus norvegicus [10]) was 4.2 s and the Time (Rattus norvegicus [11]) was 1 s. It also gave a Time (Rattus norvegicus [12]) of 208.6 s.

In the case of O=C(CSc1nc2ccccc2[nH]1)NN1C(=O)CSC1c1ccc(O)cc1 (configuration not stated), the Time (Rattus norvegicus [13]) is reported as 202.1 s, the Activity (Nucleic Acid) is reported as “Active” and the Time (Rattus norvegicus [14]) is reported as 1.02 s. The Time (Rattus norvegicus [15]) was 3.73 s and the Time (Rattus norvegicus [16]) was 3.96 s.

Compound c1cncc(-c2nnc(CSc3nc4ccccc4[nH]3)o2)c1 has an Activity (Rattus norvegicus [1]) of 181.8 mg/dL, an Activity (Rattus norvegicus [2]) of 343.3 mg/dL and an Activity (Rattus norvegicus [3]) of 81.34 mg/dL. It also gave an Activity (Rattus norvegicus [4]) of 122.8 mg/dL.

With COc1cccc(C2SCC(=O)N2NC(=O)CSc2nc3ccccc3[nH]2)c1O (configuration not stated) the Time (Rattus norvegicus [17]) was 4.21 s, the Time (Rattus norvegicus [18]) was 213.8 s and the Time (Rattus norvegicus [19]) was 3.3 s. It also gave a Time (Rattus norvegicus [20]) of 16.2 s.

Clc1ccc(-c2nnc(CSc3nc4ccccc4[nH]3)o2)cc1 was tested, and the Activity (Rattus norvegicus [1]) was 173.2 mg/dL, the Activity (Rattus norvegicus [2]) was 386.7 mg/dL and the Activity (Rattus norvegicus [3]) was 74.83 mg/dL. For the same compound, the Activity (Rattus norvegicus [4]) was 120 mg/dL.

In the case of Cc1ccc(C2SCC(=O)N2NC(=O)CSc2nc3ccccc3[nH]2)cc1 (configuration not stated), the Time (Rattus norvegicus [13]) is reported as 207.3 s, the Time (Rattus norvegicus [14]) is reported as 14.62 s and the Time (Rattus norvegicus [15]) is reported as 11 s. For the same compound, the Time (Rattus norvegicus [16]) was 3.12 s.
